In ChEMBL document CHEMBL1944553, “Structure-activity relationships of truncated C2- or C8-substituted adenosine derivatives as dual acting A₂A and A₃ adenosine receptor ligands” (J Med Chem, 2012):

Assays:
[1] = molecular target: T1, Adenosine receptor A3 (Homo sapiens) (UniProt P0DMS8); assay: Partial agonist activity at human recombinant adenosine A3 receptor expressed in CHO cells assessed as inhibition of forskolin-stimulated cAMP production at 10 uM incubated for 30 mins prior to forskolin addition by enzyme immunoassay relative to C1-IB-MECA; assay type: functional, cell-based
T1 sequence (whole entry): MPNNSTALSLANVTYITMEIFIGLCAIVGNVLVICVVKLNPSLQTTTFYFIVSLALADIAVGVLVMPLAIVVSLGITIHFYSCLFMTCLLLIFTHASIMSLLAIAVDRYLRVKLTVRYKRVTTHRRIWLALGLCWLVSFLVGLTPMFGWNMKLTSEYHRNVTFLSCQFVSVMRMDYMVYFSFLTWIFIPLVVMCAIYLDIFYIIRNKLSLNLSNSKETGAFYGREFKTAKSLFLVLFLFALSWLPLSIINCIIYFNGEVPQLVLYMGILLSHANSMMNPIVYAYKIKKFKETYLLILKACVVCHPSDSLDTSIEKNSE

[2] = molecular target: T2, Adenosine receptor A1 (Homo sapiens) (UniProt P30542); assay: Displacement of [3H]R-PIA from human recombinant adenosine A1 receptor expressed in CHO cells at 10 uM after 60 mins by […]; assay type: cell-based
T2 sequence (whole entry): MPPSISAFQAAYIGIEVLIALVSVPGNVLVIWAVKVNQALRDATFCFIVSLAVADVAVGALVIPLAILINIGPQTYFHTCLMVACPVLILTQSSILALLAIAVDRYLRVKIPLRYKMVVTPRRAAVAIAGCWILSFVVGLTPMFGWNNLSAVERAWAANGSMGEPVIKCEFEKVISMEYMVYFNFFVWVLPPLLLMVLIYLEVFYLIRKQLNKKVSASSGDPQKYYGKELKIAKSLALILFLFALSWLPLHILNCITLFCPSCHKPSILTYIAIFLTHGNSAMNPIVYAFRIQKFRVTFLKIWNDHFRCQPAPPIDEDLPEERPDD
Method in brief: (§1)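 Membranes (40 µg/tube) from CHO cells stably expressing human A1AR, incubated with 1 nM [3H]R-PIA at 25 °C for 60 min in 50 mM Tris-HCl pH 7.4 with 10 mM MgCl2. Nonspecific binding set with 10 µM NECA. GF/B filtration.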

Adenosine receptor A3 = molecular target: T3, Adenosine receptor A3 (Homo sapiens, UniProt P0DMS8); assay: Displacement of [125I]I-AB-MECA from human adenosine A3 receptor expressed in CHO cells after 60 mins by gamma counting; assay type: cell-based
T3 sequence (P0DMS8 whole entry): T1 sequence (whole entry)
Method in brief: (§2)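 hA3AR-CHO membranes (20 µg protein) with 0.5 nM [125I]I-AB-MECA and increasing ligand concentrations in 50 mM Tris-HCl pH 7.4, 10 mM MgCl2, 1 mM EDTA; 25 °C, 60 min. Nonspecific binding: 10 µM NECA. Filtered on GF/B, washed three times with ice-cold buffer, gamma-counted.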

Adenosine receptor A2a [3] = molecular target: T4, Adenosine receptor A2a (Homo sapiens, UniProt P29274); assay: Displacement of [3H]CGS21680 from human adenosine A2A receptor expressed in HEK293 cells at 10 uM after 60 mins by […]; assay type: cell-based
T4 sequence (P29274 whole entry): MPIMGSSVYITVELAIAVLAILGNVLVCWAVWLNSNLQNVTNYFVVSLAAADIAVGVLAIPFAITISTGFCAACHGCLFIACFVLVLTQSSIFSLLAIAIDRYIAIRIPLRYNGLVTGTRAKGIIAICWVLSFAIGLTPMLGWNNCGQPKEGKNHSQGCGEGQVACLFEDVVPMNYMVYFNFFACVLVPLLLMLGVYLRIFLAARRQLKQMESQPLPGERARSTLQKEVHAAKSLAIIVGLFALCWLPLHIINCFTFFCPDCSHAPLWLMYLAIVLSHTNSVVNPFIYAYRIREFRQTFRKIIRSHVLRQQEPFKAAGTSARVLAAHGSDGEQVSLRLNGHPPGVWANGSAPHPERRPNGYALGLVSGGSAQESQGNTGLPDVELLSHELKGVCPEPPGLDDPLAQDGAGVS
Method in brief: (§3)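 HEK-293 cells stably expressing human A2AAR. Membranes at 20 µg/tube were incubated with [3H]CGS21680 at 25 °C for 60 min in 50 mM Tris-HCl pH 7.4 with 10 mM MgCl2. Nonspecific binding was defined with 10 µM NECA, and reactions were stopped by GF/B filtration.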

Adenosine receptor A2a [4] = molecular target: T4, Adenosine receptor A2a; assay: Agonist activity at human recombinant adenosine A2A receptor expressed in CHO cells assessed as induction of cAMP production at 10 uM after 30 mins by enzyme immunoassay relative to NECA; assay type: functional, cell-based
[5] = molecular target: T5, Adenosine receptor A2b (Homo sapiens) (UniProt P29275); assay: Agonist activity at human recombinant adenosine A2B receptor expressed in CHO cells assessed as induction of cAMP production at 10 uM after 30 mins by immunoassay relative to NECA; assay type: functional, cell-based
T5 sequence (whole entry): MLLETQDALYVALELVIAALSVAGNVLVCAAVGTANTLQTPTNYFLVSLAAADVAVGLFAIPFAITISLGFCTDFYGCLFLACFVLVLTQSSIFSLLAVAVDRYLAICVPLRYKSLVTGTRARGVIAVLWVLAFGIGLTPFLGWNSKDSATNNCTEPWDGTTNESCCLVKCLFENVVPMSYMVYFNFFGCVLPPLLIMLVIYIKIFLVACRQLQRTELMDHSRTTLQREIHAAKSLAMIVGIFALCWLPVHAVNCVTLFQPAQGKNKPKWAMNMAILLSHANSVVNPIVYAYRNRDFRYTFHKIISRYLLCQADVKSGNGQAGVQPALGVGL

Adenosine receptor A2a [6] = molecular target: T4, Adenosine receptor A2a; assay: Displacement of [3H]CGS21680 from human adenosine A2A receptor expressed in HEK293 cells after 60 mins by […]; assay type: cell-based; method in brief: as §3
Adenosine receptor A1 = molecular target: T6, Adenosine receptor A1 (Homo sapiens, UniProt P30542); assay: Displacement of [3H]R-PIA from human recombinant adenosine A1 receptor expressed in CHO cells after 60 mins by […]; assay type: cell-based; method in brief: as §1
T6 sequence (P30542 whole entry): T2 sequence (whole entry)

Rattus norvegicus = assay: Antiinflammatory activity in Sprague-Dawley rat assessed as reduction in carrageenan-induced paw edema at 20 mg/kg, ip administered 30 mins before carrageenan challenge measured after 4 hrs by plethysmometer analysis; assay type: functional; set-up: scale not given: the % may be the effect or the level left; conditions: route intraperitoneal
Method in brief: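 Male Sprague-Dawley rats (140–160 g, 5 weeks), acclimatized one week. Compound at 20 mg/kg given ip in 5% cremophor/5% ethanol in PBS; vehicle as control. After 30 min, 0.1 mL 1% carrageenan in saline was injected subplantar into the right hind paw, with saline in the left. Paw volume was read by plethysmometer at 0–24 h, 4 h included. Mean ± SD, ANOVA.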

[7] = molecular target: T1, Adenosine receptor A3 (Homo sapiens); assay: Displacement of [125I]I-AB-MECA from human adenosine A3 receptor expressed in CHO cells at 10 uM after 60 mins by gamma counting; assay type: cell-based; method in brief: as §2
[8] = molecular target: T1, Adenosine receptor A3 (Homo sapiens); assay: Competitive antagonist activity at human recombinant adenosine A3 receptor expressed in CHO cells assessed as inhibition of C1-IB-MECA-induced cAMP production preincubated for 30 mins prior to forskolin addition by enzyme immunoassay; assay type: functional, cell-based
Adenosine receptor A2a [9] = molecular target: T4, Adenosine receptor A2a; assay: Agonist activity at human recombinant adenosine A2A receptor expressed in CHO cells assessed as induction of cAMP production after 30 mins by immunoassay; assay type: functional, cell-based

Structure (SMILES)	inhibition [1]	inhibition [2]	Ki (Adenosine receptor A3)	inhibition (Adenosine receptor A2a [3])	Ki (Adenosine receptor A2a [6])	other results
CCCCC#Cc1nc(NCc2cccc(F)c2)c2ncn([C@@H]3OC[C@@H](O)[C@H]3O)c2n1	29.5%	9%	0.57 µM	25%		
CCCC/C=C/c1nc2c(N)ncnc2n1[C@@H]1SC[C@@H](O)[C@H]1O	6.1%					
CCCC/C=C/c1nc(N)c2ncn([C@@H]3OC[C@@H](O)[C@H]3O)c2n1	42.6%	31.9%	0.218 µM		0.178 µM	Activity (Adenosine receptor A2a [4]): 83%; Activity [5]: 1.8%
CCCCC#Cc1nc(NCc2cccc(I)c2)c2ncn([C@@H]3SC[C@@H](O)[C@H]3O)c2n1	40%	15%	0.039 µM		4.89 µM	
CCCCC#Cc1nc2c(N)ncnc2n1[C@@H]1OC[C@@H](O)[C@H]1O	24.5%		0.0317 µM	27.2%		Ki (Adenosine receptor A1): 0.29 µM
CCCCC#Cc1nc(NCc2cccc(Cl)c2)c2ncn([C@@H]3OC[C@@H](O)[C@H]3O)c2n1	39.7%	9%	0.15 µM	42%		
COc1ccc2c(c1)c(CC(=O)O)c(C)n2C(=O)c1ccc(Cl)cc1 [INDOMETHACIN]						Activity (Rattus norvegicus): 49.7%
CCCCCCc1nc(N)c2ncn([C@@H]3OC[C@@H](O)[C@H]3O)c2n1	22.3%	10%			2.16 µM	inhibition [7]: 39%
CCCC/C=C/c1nc(N)c2ncn([C@@H]3SC[C@@H](O)[C@H]3O)c2n1	10.7%					Kb [8]: 0.0239 µM; Activity (Adenosine receptor A2a [4]): 109%; EC50 (Adenosine receptor A2a [9]): 0.0206 µM; Activity [5]: 3.6%
CCCCC#Cc1nc(NCc2cccc(Br)c2)c2ncn([C@@H]3SC[C@@H](O)[C@H]3O)c2n1	25.2%	12%	0.024 µM		3.91 µM	
CCCCC#Cc1nc(NCc2cccc(Cl)c2)c2ncn([C@@H]3SC[C@@H](O)[C@H]3O)c2n1	47.2%	25%	0.024 µM		3.73 µM	
CCCCC#Cc1nc(NCc2cccc(F)c2)c2ncn([C@@H]3SC[C@@H](O)[C@H]3O)c2n1	47.6%	24%	0.15 µM	46%		
CCCC/C=C/c1nc2c(N)ncnc2n1[C@@H]1OC[C@@H](O)[C@H]1O	19.5%		0.0942 µM	27.3%		Ki (Adenosine receptor A1): 0.5 µM
CCCCC#Cc1nc2c(N)ncnc2n1[C@@H]1SC[C@@H](O)[C@H]1O	1.7%					Activity [5]: 7%
CCCCC#Cc1nc(NCc2cccc(Br)c2)c2ncn([C@@H]3OC[C@@H](O)[C@H]3O)c2n1	37.2%	12%	0.067 µM	27%		
CCCCCCc1nc2c(N)ncnc2n1[C@@H]1OC[C@@H](O)[C@H]1O	12.9%	18.1%		5.8%		inhibition [7]: 24.7%
CCCCC#Cc1nc(N)c2ncn([C@@H]3SC[C@@H](O)[C@H]3O)c2n1	2.8%					Activity (Rattus norvegicus): 51.1%
CCCCC#Cc1nc(NCc2cccc(I)c2)c2ncn([C@@H]3OC[C@@H](O)[C@H]3O)c2n1	31.5%	18%	0.22 µM	32%		
CCCCC#Cc1nc(N)c2ncn([C@@H]3OC[C@@H](O)[C@H]3O)c2n1	17.4%		0.138 µM		0.0632 µM	Activity (Adenosine receptor A2a [4]): 89.9%; Ki (Adenosine receptor A1): 0.74 µM; EC50 (Adenosine receptor A2a [9]): 0.0803 µM; Activity [5]: 1.9%
